Shown are actives, neighbours in structure and some others; about 4.7% of the full set was active somewhere.
MC4R barr agon: agonists of human melanocortin 4 receptor (MC4R) beta-arrestin | 360,000 compounds, 0.98% hits | activation, % at 8.9 µM | P32245 | U2OS MC4R beta-arrestin complementation, luminescence; percent of melanotan II response, DMSO zero | AID 540308;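 active = activation above a per-plate cutoff, the mean activation of sample wells on that plate plus 3 SD, cut at about 8% in these data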
Target sequence (P32245 whole entry, looked up): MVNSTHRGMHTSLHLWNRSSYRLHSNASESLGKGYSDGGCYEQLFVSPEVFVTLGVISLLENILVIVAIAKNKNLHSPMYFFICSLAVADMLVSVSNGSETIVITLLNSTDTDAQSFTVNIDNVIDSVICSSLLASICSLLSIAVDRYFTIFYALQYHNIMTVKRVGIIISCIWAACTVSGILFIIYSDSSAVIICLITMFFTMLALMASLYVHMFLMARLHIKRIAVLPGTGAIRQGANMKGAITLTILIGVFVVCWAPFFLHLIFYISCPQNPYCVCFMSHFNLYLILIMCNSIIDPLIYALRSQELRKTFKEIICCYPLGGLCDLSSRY
AHR activator: activates the human aryl hydrocarbon receptor; AHR-responsive luciferase reporter cells, luminescence; 320,000 compounds, 2.5% hits; activation, % at 5 µM; P35869; AID 2796; in the data active = activation above about 47%;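 note: 0% = vehicle wells and 100% = reference agonist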
m5-HT2A agonist: activates the mouse 5-HT2A serotonin receptor; CHO-K1 mHTR2A beta-arrestin complementation, luminescence; percent of 30 µM serotonin response; activation, % at 7.6 µM; 360,000 compounds, 0.66% hits; P35363; AID 624169;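 active = activation above a run cutoff, the mean activation of all tested compounds plus 3 SD, cut at about 14% in these data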;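 note: 0% = plate median of compound wells and 100% = 30 µM serotonin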
MC4R antagonist: human MC4R antagonism in cAMP assay; 360,000 compounds, 0.48% hits; MC4R-expressing cells, MTII-stimulated cAMP, LANCE TR-FRET; AID 540295; inhibition, % at 6.5 µM;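 active = inhibition above its plate's cutoff, the mean of tested wells on that plate plus 3 SD, cut at about 29% in these data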;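 note: 0% = Melanotan II alone and 100% = Melanotan II plus saturating MCL0020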
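system = U2OS cells with stable human MC4R expression | also added = Melanotan II challenge after compound preincubation | dosing = one concentration, 6.5 µM nominal | incubation = compound 30 min, challenge 1 h, detection 1 h | measured by = TR-FRET with Eu-cAMP and labeled anti-cAMP, 671 nm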
GAA850 FXN act: increases GAA850 frataxin promoter reporter activity; 360,000 compounds, 0.56% hits; activation, % at 6 µM; HEK293 lucGAA850 FXN promoter luciferase reporter, 24 h; percent of 10 µM SAHA response;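 active = activation above the average of all compounds screened plus 3 SD, cutoff fixed separately per campaign, cut at about 7.5% in these data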;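 note: 0% = DMSO wells and 100% = 10 µM SAHA wells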
The depositor's hits bear a star; / = not tested or not shown.

SMILES	MC4R barr agon	AHR activator	m5-HT2A agonist	MC4R antagonist	GAA850 FXN act
COc1cccc(Nc2nnc(SCC3CCCCO3)s2)c1 (centres undefined)	-2.2	50.6*	-6.8	-4.8	5.3
Cc1c(C(=N)C(C#N)C#N)c(=N)oc2c1ccc1ccccc12	-3.1	64.7*	4.1	9.6	5.3
Cc1cccc(S(=O)(=O)NC(=O)C2(C)CCN2C(=O)CCC2CCCC2)c1 (centres undefined)	-1.8	/	3.2	13.2	1.2
COc1ccc(S(=O)(=O)N2CCCCC2c2cc(C(=O)Nc3ccc4c(c3)OCO4)no2)cc1 (centres undefined)	0.3	/	-3.2	7.5	1.6
COc1ccc(-c2nc3c(c(SCC(=O)N4CCOCC4)n2)COC(C)(C)C3)cc1	0.6	-1.6	3.3	1.5	2.6
Clc1ccc(-c2cn3c(n2)-c2ccccc2C3)cc1Cl	1.8	61.7*	0.6	10.1	3.6
Cc1cc(Cl)ccc1C(=O)C1CCCN(C(=O)c2ccc3ncccc3c2)C1 (centres undefined)	1.9	0.6	3.4	13.7	2.3
CCCCn1c(O)c(N=Nc2ccccc2O)c2ccccc21	0.4	59.7*	-0.2	13.0	0.8
O=C(Nc1cccc(F)c1)C1CCCN(S(=O)(=O)c2cnc[nH]2)C1 (centres undefined)	-2.1	1.6	3.6	15.3	1.4
COc1ccc(CNC(=S)Nc2ccc3nc(N4CCN(C)CC4)cc(C)c3c2)cc1	0.3	8.4	-8.0	14.9	-0.3
Brc1ccc(-c2nc3c4ccccc4ccn3c2Cc2ccccc2)cc1	-1.4	/	-2.0	8.5	-1.7
COc1ccc(Nc2ncnc3ccc(C)cc23)cc1	-0.7	55.2*	2.2	1.7	-2.8
CS(=O)(=O)c1cccc(-c2nnc(NC(=O)C3=COCCO3)o2)c1	-0.9	1.2	-5.3	-0.1	-0.2
COc1cc2ccccc2cc1C(=O)NCc1ccncc1	-2.8	49.9*	-2.8	-6.8	2.5
COc1ccc(C(C)=O)cc1COC(=O)c1c(C)noc1C	-0.1	1.1	8.7	-3.3	1.0
CC(=O)Nc1ccc(C(=O)CN2C(=O)NC3(CCOc4ccccc43)C2=O)c(F)c1 (centres undefined)	-0.7	10.2	3.1	1.9	3.1
COc1ccc(C2=NN(C(C#N)c3ccc(OC)cc3)C(c3ccccc3)C2)cc1 (centres undefined)	-2.3	54.1*	-1.9	-0.6	5.4
COc1cccc(C(=O)NN2CC(O)=C(c3nc(C)cs3)C2=N)c1	-2.9	53.5*	-2.0	8.1	-0.7
COc1ccc(C2=NN(C(=O)CSc3nc4ncc(Cl)cc4[nH]3)C(c3ccco3)C2)cc1 (centres undefined)	-1.5	47.2*	-4.6	5.6	-1.0
Cn1c2c(c(=O)n(C)c1=O)CS(=O)c1ccccc1N2 (centres undefined)	/	/	-1.4	/	/
COc1ccc(-c2cn3c(C)c(C(=O)Nc4ccncc4)sc3n2)cc1	-0.8	-6.2	1.9	-1.0	-1.1
O=C(O)c1cccc(N/N=C/c2cn(-c3ccccc3)nc2-c2cccs2)c1	-3.3	54.0*	3.3	-5.0	7.2
O=C1C(=Cc2cccs2)Oc2ccccc21	1.3	/	0.3	-9.3	4.5
CCc1nc2c(OCc3cc(Cl)cc(Cl)c3)cccn2c1N(C)C(=O)c1ccccc1F	-1.3	/	-8.2	4.3	0.1
O=C(Cc1c(Cl)cccc1Cl)OCc1ccccn1	-0.7	-5.4	-1.7	10.0	4.8
SMILES	MC4R barr agon	AHR activator	m5-HT2A agonist	MC4R antagonist	GAA850 FXN act
Nc1nnnn1/N=C/c1ccccc1OCc1ccc(Cl)cc1Cl	1.0	72.7*	5.2	-8.0	5.8
Cc1cc(-c2ccccc2)nc(Cl)c1C#N	-0.1	76.2*	0.0	0.0	3.0
Cc1ccc(N/C(N)=N/c2nc(CSc3nnc(N)s3)cc(=O)[nH]2)cc1	-0.6	25.1	1.1	-7.1	1.0
Cc1ccc2cc3c(NC(=O)C(C)C)nn(C)c3nc2c1	-1.6	66.1*	5.3	-10.2	-2.5
O=C(Cc1ccc([N+](=O)[O-])cc1)OCc1c(F)cccc1Cl	-1.1	-1.4	-2.1	-8.5	2.3
CSc1c(CC(=O)Nc2ccccc2)n(C)c2ccccc12	1.8	58.4*	0.6	2.5	-2.3
Cc1ccccc1/C=N/N1CCN(c2ccccc2)CC1	-0.6	73.3*	0.8	-0.9	5.4
C[C@H]1CN([C@@H](C)CO)C(=O)c2cc(Br)cnc2O[C@H]1CN(C)C(=O)C1CC1	1.1	/	-1.4	13.5	-1.5
CCOc1ccccc1OCCC(=O)Nc1ccc2c(c1)OCO2	-1.4	17.3	-0.3	-5.6	1.2
O=C(c1ccncc1)N1CCN(c2cc(-c3ccccc3)nc3cc(-c4cccc(Cl)c4)nn23)CC1	-0.7	/	0.7	7.4	1.1
Oc1ccc2ccccc2c1C=NCc1ccccc1	1.7	55.6*	2.1	15.0	-1.6
CCn1c(/C=C/c2ccc(F)cc2)nc2ccccc2c1=O	0.8	20.7	-1.0	2.2	1.6
O=C(NC(=S)Nc1ccccc1N1CCCCC1)c1ccccc1	9.1*	33.5	-0.9	6.5	0.8
O=C(Nc1nccs1)C(=O)c1c[nH]c2ccccc12	-2.0	59.4*	0.5	-1.7	4.2
Cc1ccc(-c2[nH]c3cc(C(N)=O)ccc3c(=O)c2O)cc1	0.0	66.3*	-4.8	0.1	0.2
CN(C)/N=C/c1ccc([N+](=O)[O-])cc1[N+](=O)[O-]	-3.8	59.1*	-1.8	-2.6	-0.7
CN(C)c1ccc(C(CNS(=O)(=O)c2ccc(F)cc2)c2c[nH]c3ccccc23)cc1 (centres undefined)	-0.5	57.0*	-3.6	3.7	1.6
COC(=O)[C@]1(C)CCC[C@@]2(C)C3CC[C@@]4(C)C[C@]3(CCC21)CC(=O)N4 (some centres undefined)	-1.8	3.8	4.3	2.8	-0.9
Cc1nnc(SCC(=O)N2CC(=O)Nc3ccccc32)s1	0.3	-1.9	2.0	2.9	-0.1
CN(CCNC(=O)c1cc2c(=O)n(C)c3ccccc3c2n1C)Cc1ccccc1	-0.2	33.5	-0.1	9.9	-0.7
Cc1ccc(/C=C/C(=O)Nc2cccc(S(=O)(=O)N3CCOCC3)c2)o1	-1.1	58.5*	-0.2	-0.1	1.7
CCOC(=O)c1c(C)[nH]c(C(=O)CSc2ccccc2)c1C	8.4*	-0.7	3.3	-5.1	1.1
Cc1ccc2ccc(C3C(=O)c4ccccc4C3=O)nc2c1	1.2	58.0*	-0.8	2.0	6.6
CN(C)CCCN(C(=O)c1ccc(S(=O)(=O)N2CCc3ccccc3C2)cc1)c1nc2ccc(F)cc2s1	17.1*	-0.1	-9.7	5.8	0.6
COc1ccc(/C=N/NC(=O)COc2cc(C)cc(C)c2)cc1COC(C)=O	5.8	1.8	3.9	-11.2	-2.5
SMILES	MC4R barr agon	AHR activator	m5-HT2A agonist	MC4R antagonist	GAA850 FXN act
CN(C)c1ccc(CC(=O)N2CCCCC2c2cc(C(=O)Nc3cccc4c3CCCC4)no2)cc1 (centres undefined)	1.6	/	11.6	8.5	2.0
COc1ccccc1NC(=O)c1cc2ccc(O)cc2o/c1=N\O	-2.1	-1.4	-0.1	-8.9	-0.8
C/C(=N\Nc1ccc(S(=O)(=O)N2CCCCC2)cn1)c1cccc(Br)c1	1.4	-2.9	-10.1	4.5	1.5
O=C(COc1ccccc1)NCc1ccco1	-0.2	/	0.0	7.1	1.6
COc1ccc(-c2csc(NC(=S)NC(=O)/C=C/c3ccco3)n2)cc1OC	9.1*	12.5	-6.1	-20.3	-3.0
O=C(/C=C/c1ccco1)NC(=S)Nc1cccc(-c2nc3ccccc3o2)c1	-4.0	56.8*	-3.1	-15.6	-1.3

Screening results deposited in PubChem by The Scripps Research Institute Molecular Screening Center.
